SDO1 yeast rescue: growth rescue of sdo1-depleted yeast, primary screen, S. cerevisiae, bone marrow failure model | z-score at 10 µM | AID 817, 2007 | S. cerevisiae sdo1-depleted JHY4D growth rescue, OD600 30 h; hits give high values; pdr5 snq2 efflux-pump mutant strain | 0.21% of 140,000 active;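 active = z-score above 3 at both the 24 hr and the 30 hr optical density reads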;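 note: z-score against mean and SD of all compound wells on the same plate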
RBBP9 inh: human RBBP9 inhibitors, primary screen, biochemical, fluorescence polarization, FP-Rh probe, HTS; Serine hydrolase RBBP9 (Homo sapiens), O75884; recombinant RBBP9; inhibition, % at 7.94 µM; 0.2% of 220,000 active; AID 1515, 2009;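 active = inhibition above the campaign mean of all tested compounds plus 3 SD, cut at about 14% in these data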;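 note: plate controls were DMSO wells with RBBP9 for no effect and wells lacking RBBP9 protein for full effect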
Target sequence (O75884 whole entry, looked up): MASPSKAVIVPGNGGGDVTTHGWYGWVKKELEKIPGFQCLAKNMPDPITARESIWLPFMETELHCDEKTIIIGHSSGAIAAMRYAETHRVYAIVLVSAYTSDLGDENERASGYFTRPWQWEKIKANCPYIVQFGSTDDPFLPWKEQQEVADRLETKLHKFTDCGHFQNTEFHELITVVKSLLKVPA
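Measured by: FP readout at 525/598 nm; material: recombinant human RBBP9; also added: Serine-hydrolase probe FP-Rh, 375 nM pre-mixing; medium: Tris buffer pH 8.0, NaCl, Pluronic; replication: one well per compound; doses: one concentration, 7.94 µM nominal, 0.794% DMSO; timing: preincubation 30 min plus labeling 45 min at 25 °C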
NCF1 inh: p47phox/p22phox peptide binding inhibitors, primary screen, biochemical, uHTS, NADPH oxidase regulatory subunit. Neutrophil cytosol factor 1 (Homo sapiens), P14598. fluorescence polarization, 2 h. inhibition, % at 24.7 µM. 0.53% of 220,000 active;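 active = inhibition above about 30%, limit read from the data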;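 note: 0% = p47phox with labelled peptide and 100% = labelled peptide alone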
Target sequence (P14598 whole entry, looked up): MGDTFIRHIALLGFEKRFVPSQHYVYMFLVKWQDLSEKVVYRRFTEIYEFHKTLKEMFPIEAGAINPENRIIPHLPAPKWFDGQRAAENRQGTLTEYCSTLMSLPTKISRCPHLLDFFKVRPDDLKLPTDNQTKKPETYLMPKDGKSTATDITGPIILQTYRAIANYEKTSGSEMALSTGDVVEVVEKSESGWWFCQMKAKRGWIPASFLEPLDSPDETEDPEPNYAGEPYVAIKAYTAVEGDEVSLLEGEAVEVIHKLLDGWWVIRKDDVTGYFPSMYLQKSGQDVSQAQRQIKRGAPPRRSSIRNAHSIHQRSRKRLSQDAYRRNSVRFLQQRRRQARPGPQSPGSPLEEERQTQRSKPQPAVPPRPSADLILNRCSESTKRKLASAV
TbHK1 inh: Trypanosoma brucei hexokinase 1 inhibitors, primary screen, biochemical, G6PDH-coupled NADH absorbance, MLSCN library; AID 1430, 2008; recombinant TbHK1, G6PDH-coupled NADH A340; 0.11% of 220,000 active; inhibition, % at 10 µM; hexokinase 1 [Trypanosoma brucei];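 active = inhibition of 50% or more in the single-dose primary screen; inactive = inhibition below 50%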
BB579 growth dn: growth inhibitors of yeast BB579 in restrictive medium, primary screen, yeast lifespan-shortening project, S. cerevisiae; OD615, 48 h; inhibition, % at 10 µM; 0.51% of 140,000 active;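 active = inhibition above a set limit, 3 SD over the mean compound inhibition, cut at about 44% in these data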
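controls = amphotericin B 10 µg/mL, positive | assay system = DeaD yeast strain BB579 | schedule = 48 h compound exposure at 30 °C after 4 h preincubation | detection = OD615 turbidity measurement | medium = restrictive CSMM-D medium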
Yeast life ext: compounds extending yeast replicative lifespan, primary screen, S. cerevisiae, OD615 | S. cerevisiae growth with nicotinamide; deaD strain in restrictive glucose medium | inhibition of the nicotinamide effect, % at 10 µM | 0.68% of 130,000 active | AID 775, 2007;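 active = inhibition above a set limit, placed 3 SD over the median of all compounds, cut at about 26% in these data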;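 note: 0% = nicotinamide-treated wells and 100% = cells grown without nicotinamide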
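Assay system: engineered S. cerevisiae DeaD replicative-lifespan strain, galactose-grown log-phase cells; medium: restrictive CSMM-D dextrose medium; also added: nicotinamide, 1.5 mM, co-present with compound; schedule: 48 h compound exposure at 30 °C, humidified; detection: absorbance at 615 nm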
The depositor's hits bear a star; . = not tested or not shown; + = active, no number. Shown are actives, neighbours in structure and some others; about 1.6% of the full set was active somewhere.

SMILES	SDO1 yeast rescue	RBBP9 inh	NCF1 inh	TbHK1 inh	BB579 growth dn	Yeast life ext
CC1/C(=N/O)CC(c2ccccc2)N(C)C1c1ccccc1 (stereo not drawn)	-2.47	-2.5	8.0	-2.0	88.0*	.
CN1CCCN(C(=O)CC2(CC(=O)O)CCCCC2)CC1	.	-7.3	-6.4	-7.6	.	.
O=c1[nH][nH]cc1C=Nc1ccccc1O	-1.41	-8.2	11.1	-2.6	50.3*	-14.0
Cc1ccc(C(=O)COC(=O)c2ccc(O)cc2)cc1	.	-1.1	0.2	-2.1	.	.
CC(C)(C)c1cc(C(c2cccnc2)N2CCN(CCO)CC2)cc(C(C)(C)C)c1O (stereo not drawn)	-2.23	-6.5	11.2	-10.6	95.7*	17.6
Cc1cc(C(=O)NN)c2cc(Br)ccc2n1	0.32	-10.8	-12.2	2.2	-7.4	1.3
O=C(Nc1ccc2sccc2c1)c1cccc(N2C(=O)CCC2=O)c1	.	-1.9	-2.8	-10.2	.	.
COc1ccc(C(=O)NCC(=O)N2CCc3ccccc3C2)cc1	.	-5.4	78.7*	7.1	.	.
Cc1ccccc1NC(=O)CCC(=O)OCC(=O)c1cccc([N+](=O)[O-])c1	.	-1.2	32.4*	2.5	.	.
CCc1ccc(C(=O)NNC(=O)OC)cc1	.	6.0	4.7	-7.3	.	.
CCOc1ccc(C(C)=O)cc1N1C(=O)C2C3C=CC(C3)C2C1=O (stereo not drawn)	-0.16	-4.9	-3.8	-1.2	-12.1	-4.5
Cc1cccc(N)c1-c1c(C)cccc1N	.	-4.1	-3.3	4.2	.	.
CCOC(=O)n1c(O)c(N=NC(N)=S)c2cc(C)ccc21	.	-3.3	-12.2	-8.9	.	.
COc1nc(N/N=C/c2ccc(-c3cccc([N+](=O)[O-])c3)o2)nc(N2CCOCC2)n1	-0.84	-4.0	76.1*	-3.1	-9.4	-5.4
CCn1ccc(C(=O)Nc2ccc(S(=O)(=O)Nc3ccccc3OC)cc2)n1	-1.37	1.0	-6.7	-5.4	-57.9	67.0*
COCCOC(=O)/C(=C/c1ccc(OC(=O)c2ccccc2)cc1)C(C)=O	-0.97	-9.0	9.2	-5.0	-43.6	38.9*
O=c1[nH][nH]cc1C=Nc1ccccc1Cl	.	-0.3	17.5	-2.7	.	.
COc1cccc(Nc2ccccc2C(=O)O)c1	.	-5.8	3.3	2.4	.	.
Cc1nn(Cc2ccccc2)c(C)c1NC(=O)CSc1n[nH]c(C)c1[N+](=O)[O-]	0.85	-0.8	-16.9	-10.3	-23.4	3.1
O=C(Nc1ccc(N2CCCCC2)cc1)c1cccnc1Cl	0.32	2.1	57.1*	-8.6	-79.3	-7.1
CCOc1ccc2noc3c2c1C(=O)c1ccccc1-3	-1.1	13.7	44.2*	15.0	32.1	-9.8
O=c1c2ccccc2nc(-c2ccco2)n1/N=C/c1ccccc1O	-0.34	-10.0	3.8	-15.4	-35.9	.
CN(c1ccc(O)cc1)c1nc(-c2ccccc2)cs1	-1.22	-7.1	-13.4	22.3	81.5*	-12.0
O=Cc1c(Sc2ccccc2)nc2ccccn2c1=O	-0.63	-8.0	-61.5	-17.8	64.8*	-18.5
COc1cccc2cc(C(=O)NNC(=O)c3ccc(Br)cc3)c(=O)oc12	.	-4.6	37.2*	1.5	.	.
SMILES	SDO1 yeast rescue	RBBP9 inh	NCF1 inh	TbHK1 inh	BB579 growth dn	Yeast life ext
Cc1ccc2nc(N3C(=O)C(O)=C(C(=O)c4cc5ccccc5o4)C3c3cccs3)sc2c1 (stereo not drawn)	0.91	-8.0	-125.5	-2.5	-76.2	-4.9
COc1ccc(F)cc1C(=O)C1CCCN(Cc2cnc(N3CCCC3)s2)C1 (stereo not drawn)	.	-6.8	4.2	-16.2	.	.
CCC(=O)Nc1nc2ccccc2n1CCN1CCOCC1	0.16	-0.7	38.3*	-1.6	-2.7	-12.7
OCCC1CN(Cc2cnc(N3CCOCC3)s2)CCN1C1CCCC1 (stereo not drawn)	.	-6.7	0.8	-16.2	.	.
O=c1c2ccccc2nc2c3ccccc3c3nncn3n12	-1.28	-7.4	-4.6	-5.4	82.3*	-13.2
COc1ccc(-n2c(SCC(=O)N3CCc4ccccc43)nnc2-c2c[nH]c3ccccc23)cc1	0.08	-6.1	51.5*	-2.4	-23.4	5.7
Cc1cc(C(F)(F)F)n(-c2nc(C(=O)NN)cs2)n1	.	-8.8	4.4	0.9	.	.
Cc1cc(C)nc(SCc2ccc(C(=O)NNC(=O)Nc3cccc(Cl)c3)cc2)n1	-1.2	-6.5	31.9*	10.9	-35.0	-3.1
COc1ccc(NS(=O)(=O)c2cc(NC(=O)c3cccnc3Cl)ccc2N2CCCC2)cc1	.	-8.1	+	-14.5	.	.
CC(C)c1ccc(NC(=O)C(c2ccccc2)N(Cc2ccco2)C(=O)CC2NC(=O)NC2=O)cc1 (stereo not drawn)	.	5.1	-8.5	-3.3	.	.
C=CCNC(=O)c1onc(CSc2cccc(OC)c2)c1C(=O)O	0.29	-4.8	31.9*	-5.8	-80.3	-2.9
Fc1ccccc1-c1nc2ccccc2[nH]1	.	-7.1	-5.7	-1.6	.	.
COc1cc(/C=N/NC(=O)C(=O)NCc2ccco2)cc(Br)c1O	.	-11.0	-2.1	-47.7	.	.
CCOC(=O)C1(Cc2ccccc2)CCCN(C2CCCC2)C1 (stereo not drawn)	.	2.7	1.6	6.5	.	.
Cc1nc(-c2ccc(S(=O)(=O)Nc3cc(S(=O)(=O)N(C)C)ccc3C)s2)cs1	.	0.8	-10.2	-14.4	.	.
Cc1ccc(S(=O)(=O)NN2C(=O)/C(=C/c3cccn3C)SC2=S)cc1	1.04	-11.5	-89.5	8.1	-46.8	29.5*
COC(=O)c1ccc(C(=O)OC)c(=O)[nH]1	.	6.3	-3.3	-36.3	.	.
CCN1CCN(CCCNC(=O)c2ccc(/C=C3/Sc4ccccc4N(Cc4ccccc4F)C3=O)cc2)CC1	.	-0.3	89.9*	-5.8	.	.
CC(=O)Oc1ccc2occ(/C=N/c3cc(=O)[nH]c(=S)[nH]3)c(=O)c2c1	.	-2.7	-7.6	-49.6	.	.
O=C(N=Nc1c(O)[nH]c2ccc(F)cc12)C1COc2ccccc2O1 (stereo not drawn)	.	-1.6	-11.1	-13.3	.	.
CCC(=O)NC(=S)NNC(=O)c1ccc(OC)cc1	2.08	-4.0	-6.7	-2.2	-16.7	-5.9
C=C1C(=O)C=C2CN(C(=O)c3ccccc3)[C@@](Cc3ccc(F)cc3)(C(=O)OC)[C@@H]12	-1.42	-7.3	-15.4	-3.1	-15.0	42.8*
CC(C)(O)C1Cc2cc(/C=C/C(=O)O)c(O)cc2O1 (stereo not drawn)	.	-1.9	84.8*	-9.9	.	.
